Shown are actives, neighbours in structure and some others; about 2.1% of the full set was active somewhere.
APJ antag: blocks the human apelin receptor APJ | AID 2521 | CHO-K1 APJ beta-arrestin complementation, luminescence | inhibition, % at 20 µM | 0.32% of 330,000 active;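 active = inhibition above about 40% at 20 µM, limit read from the data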;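 also: cells challenged with 10 nM apelin-13 agonist together with compound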
Target sequence (P35414 whole entry, looked up): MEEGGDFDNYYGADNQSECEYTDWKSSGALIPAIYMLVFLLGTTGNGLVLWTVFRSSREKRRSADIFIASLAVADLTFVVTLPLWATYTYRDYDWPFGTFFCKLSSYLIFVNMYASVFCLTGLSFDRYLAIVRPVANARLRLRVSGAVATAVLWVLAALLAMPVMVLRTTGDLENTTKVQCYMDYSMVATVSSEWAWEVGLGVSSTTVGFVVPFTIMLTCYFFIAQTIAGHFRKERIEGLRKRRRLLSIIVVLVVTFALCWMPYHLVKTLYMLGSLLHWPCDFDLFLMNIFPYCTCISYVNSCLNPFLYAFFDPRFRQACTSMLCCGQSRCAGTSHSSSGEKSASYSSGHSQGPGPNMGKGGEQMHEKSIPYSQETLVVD
EBI2 antag: blocks human EBI2 receptor beta-arrestin signaling; P32249; EBI2 beta-arrestin recruitment, luminescence, 7a,25-OHC stimulated; inhibition, % at 5 µM; 0.81% of 360,000 active; in the data active = inhibition above about 38%;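 also: enzyme fragment complementation signal reports receptor beta-arrestin coupling in cells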
HTR2A ag: agonists of mouse serotonin 5-HT2A receptor (HTR2A); activation, % at 7.6 µM; 0.66% of 360,000 active; P35363; CHO-K1 mHTR2A beta-arrestin complementation, luminescence; percent of 30 µM serotonin response; AID 624169;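 active = activation above a run cutoff, the mean activation of all tested compounds plus 3 SD, cut at about 14% in these data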
CXCR6 block: blocks human CXCR6 beta-arrestin recruitment; O00574; CHO-K1 PathHunter CXCR6 beta-arrestin, luminescence; inhibition, % at 20 µM; 0.36% of 360,000 active; in the data active = inhibition above about 34%, passing the limit was not always enough;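 also: antagonist mode with CXCL16 agonist at 10 nM final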
CCR6 antag: antagonists of human CCR6 receptor | P51684 | CHO-K1 CCR6 PathHunter beta-arrestin, luminescence, CCL20-stimulated | inhibition, % at 20 µM | 0.49% of 340,000 active;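 active = compounds whose inhibition of the agonist-driven luminescence signal at 20 µM reaches about 50%, limit read from the data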;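 also: cells stimulated with CCL20 at 14 nM final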
APJ agonist: APJ receptor agonism. CHO-K1 APJ PathHunter beta-arrestin, luminescence; 0% DMSO wells, 100% apelin. activation, % at 20 µM. 0.11% of 330,000 active. P35414;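 active = activation more than six SD over the plate average, tested at 20 µM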
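Test system: CHO-K1 APJ beta-arrestin complementation cell line | Compound: Single test compound dose, 20 µM final, 1% DMSO | Incubation: Compound 90 min 25 °C, reagent 1 h | Measured by: beta-gal luminescence | Read-out basis: APJ–arrestin association signal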
APJ ag conf: APJ receptor agonism confirmation; activation, % at 20 µM; shares compounds with APJ agonist; 10% of 310 active; AID 2764; CHO-K1 APJ PathHunter beta-arrestin, luminescence;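 active = activation above 40%, taking the highest of four retests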
Numbers stand for hits; i = inactive; nt = no result given.

SMILES	APJ antag	EBI2 antag	HTR2A ag	CXCR6 block	CCR6 antag	APJ agonist	APJ ag conf
COC(=O)C1=C(CN2CCc3ccccc32)NC(=O)NC1c1cc(C)ccc1C (stereo not given)	i	i	i	i	i	39.4	i
O=C(O)Cn1cc(/C=c2/sc3nc4ccccc4n3c2=O)c2ccccc21	i	i	i	i	i	i	nt
Cc1ccc(C(=O)N2CCN(c3ncnc4c3cnn4-c3ccccc3)CC2)cc1	i	i	i	i	nt	32	i
Cc1cccc(Cc2cnc(N3C(=N)SC(c4ccccc4)C3=O)s2)c1 (stereo not given)	i	i	i	i	i	i	nt
N/C(=N/OC(=O)c1cccc([N+](=O)[O-])c1)c1cccc([N+](=O)[O-])c1	i	i	i	i	i	26	i
COc1cc2c(cc1OC)C(c1cccc([N+](=O)[O-])c1)NC(=O)C2 (stereo not given)	i	i	i	i	i	i	nt
CN(C)CCCN(C(=O)c1cc2cc([N+](=O)[O-])ccc2s1)c1nc2cc3c(cc2s1)OCCO3	i	i	i	i	i	42.6	i
COc1ccc(COC(=O)C2=C(C)NC(=O)NC2c2ccc(F)cc2)cc1 (stereo not given)	i	i	i	i	i	23	i
Cc1nn(CC(=O)N2CCN(S(=O)(=O)c3ccccc3)CC2)c(C)c1[N+](=O)[O-]	i	i	i	i	i	i	nt
COc1ccc(S(=O)(=O)N2CCN(Cc3ccc4c(c3)OCO4)CC2)cc1F	i	i	i	i	i	i	nt
COc1ccc(/C(N)=N/OC(=O)c2ccc([N+](=O)[O-])c(C)c2)cc1OC	i	i	i	i	i	11.1	i
C/C(CCc1ccccc1)=N\NC(=O)CC(=O)NCCc1ccccc1	i	i	i	i	i	i	nt
CCn1c(CC(=O)Nc2ccc(C)c(Cl)c2)nnc1SCC(=O)Nc1nc(C)cs1	i	i	i	i	i	19.6	i
Cc1ccc(NC(=O)C/C(N)=N/OC(=O)c2ccccc2)cc1	i	i	i	i	i	10.9	i
Cc1ccc(S(=O)(=O)/N=C2\C=C(Nc3cccc(C(=O)O)c3)C(=O)c3ccccc32)cc1	i	i	i	i	i	i	nt
CC(C)(C)c1ccc(/C=C/C(=O)N2CCCCC2)cc1	nt	i	i	i	i	nt	nt
O=C1C(=O)N(CCCN2CCOCC2)C(c2ccc(Cl)cc2)/C1=C(/O)c1ccc(F)cc1 (stereo not given)	i	i	i	i	i	i	nt
CCc1ccc2nc(N(CCCN(C)C)C(=O)c3ccc(S(=O)(=O)N4CCc5ccccc5C4)cc3)sc2c1	i	i	i	i	i	60	i
CC(C)/C=C1\CC/C(=C\c2ccc(N(C)C)cc2)C1=O	i	i	i	i	i	i	nt
COc1ccc(S(=O)(=O)N2CCN(CC(O)COc3ccc(C#N)cc3)CC2)cc1OC (stereo not given)	i	i	i	i	i	i	nt
c1ccc(CSc2nnnn2-c2cccc3ccccc23)nc1	i	i	i	i	i	i	nt
Cc1cc(C)c(OCC(=O)N2CCN(c3ncc(C(F)(F)F)cc3Cl)CC2)c(C)c1	i	i	i	i	i	i	nt
Cc1ccc(-n2nnnc2C(Cl)(Cl)c2nnnn2-c2ccc(C)cc2)cc1	i	i	i	i	51.6	33.7	40.8
Cc1cc(C)n2nc3nc(N4CCCCC4)nc(-c4ccco4)c3c2n1	i	i	i	i	i	73.2	40.7
CCOc1ccc(C(=O)Nc2c3c(nn2-c2cccc(Cl)c2)CS(=O)C3)cc1 (stereo not given)	i	i	i	i	i	i	nt
SMILES	APJ antag	EBI2 antag	HTR2A ag	CXCR6 block	CCR6 antag	APJ agonist	APJ ag conf
Cc1ccc(S(=O)(=O)N2C(=O)CCC2C(=O)O/N=C(\N)c2ccc([N+](=O)[O-])cc2)cc1 (stereo not given)	i	i	i	i	i	35.8	i
COc1ccccc1-n1c(SC)nc(O)cc1=O	i	i	i	i	i	66	88
O=C(C1CCC(CNS(=O)(=O)c2cccs2)CC1)N1CCN(c2ccc(Cl)cc2)CC1 (stereo not given)	i	i	i	i	i	25.9	i
Cc1ccc(/C=N/NC(=O)CSc2nnc(-c3ccccc3)n2-c2ccc(Cl)cc2)o1	i	i	i	i	i	14.4	43.3
COc1ccc(CC(=O)Nc2cccc(-c3nnc(-c4ccc(C)cc4)o3)c2)cc1OC	i	i	i	i	i	28.2	i
O=C(NCc1ccco1)c1ccc(N2CCCCC2)c([N+](=O)[O-])c1	i	i	i	i	i	i	nt
CC(CCc1ccccc1)NC(=O)CN1CCOc2ccccc21 (stereo not given)	i	i	i	i	i	i	nt
COC(=O)c1ccc2c(=O)n(CCCCCC(=O)N3CCN(c4ccc(F)cc4)CC3)c(=O)[nH]c2c1	i	i	i	i	i	46.8	i
CN(C)CCCN(C(=O)c1ccc([N+](=O)[O-])s1)c1nc2cc3c(cc2s1)OCCO3	i	i	i	i	i	130.6	i
CCN(CC)c1ccc(/C=C/C(=O)c2ccc(Br)cc2)cc1	nt	i	i	i	i	nt	nt
COc1ccc(S(=O)(=O)N2CCN(C(=O)c3cc(C)on3)CC2)cc1	i	i	i	i	i	i	nt
NC(=O)NNc1ncc(C(F)(F)F)cc1Cl	i	i	i	i	i	i	nt
N/C(=N\OC(=O)c1ccc2ccccc2c1)c1ccccc1Cl	i	i	i	i	i	43.5	i
CCOC(=O)C1=CC[C@@H](c2ccccc2)N(S(=O)(=O)c2ccc(C)cc2)[C@@H]1C#N	nt	i	i	nt	nt	nt	nt
COc1ccc(/C=N/N(C(C)=O)c2nc(-c3ccc(C)cc3)cs2)cc1	i	i	i	i	i	50	i
CCOC(=O)c1ccc(NC(=O)c2cccc(S(=O)(=O)N3CCOCC3)c2)cc1	i	i	i	i	i	14	i
Cc1ccccc1C(=O)O/N=C/c1c(N2CCOCC2)n(C)c2ccccc12	i	i	i	i	i	15	i
CCCCCCN1C[C@@H](n2cc(COC(=O)c3ccccc3)nn2)[C@H](O)C[C@@H]1c1ccc(C)cc1	nt	i	i	i	nt	nt	nt
CN1CCN(c2ccc(NC(=S)NC(=O)c3cccc4ccccc34)cc2)CC1	i	i	i	i	i	27.7	i
Cc1cc2oc(=O)cc(CN3CCN(Cc4ccccc4)CC3)c2cc1O	i	i	i	i	i	i	nt
COc1cc(S(=O)(=O)N2CCN(Cc3ccc4c(c3)OCO4)CC2)ccc1NC(C)=O	i	i	i	i	nt	16	i
CCOC(=O)CSc1nc2ccc(Nc3nc(N4CCOCC4)nc(N4CCOCC4)n3)cc2s1	i	i	i	i	i	19	i
O=C(CC1SC(=Nc2ccc(OC(F)F)cc2)N(CCN2CCOCC2)C1=O)Nc1ccc(F)cc1F (stereo not given)	i	i	i	i	i	i	nt
